Experiments:
Type in all cases: functional
SN12C = test: Growth inhibition of human SN12C cells at 10 uM after 48 hrs by coulter counter analysis; details: read-out: GI
Summary of the method: (§1)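 Single-dose NCI 60-line panel screen of test compounds. Cells grown in RPMI 1640 with 10% FBS. Compounds dissolved in DMSO, then diluted in phosphate buffer saline (final DMSO below 1%). Wells run in duplicate at 6 × 10⁴ cells/ml. Controls held PBS and DMSO at matching dilutions. Incubation 48 h at 37 °C under humidified 5% CO2. Cells diluted tenfold in saline and counted by Coulter counter. Percent growth inhibition taken from mean-graph of treated-cell growth.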

UO-31 = test: Growth inhibition of human UO31 cells at 10 uM after 48 hrs by coulter counter analysis; details: UO-31, 48 h, read-out: GI
Summary of the method: (§2)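 Single-dose screen in the NCI 60 cell line panel. Cells grown in RPMI 1640 with 10% FBS. Compounds dissolved in DMSO and diluted in phosphate buffered saline, final DMSO under 1%. Duplicate wells seeded from culture at 6 × 10⁴ cells/ml. Incubated 48 h at 37 °C, humidified, 5% CO2. Cells diluted tenfold in saline and Coulter-counted. Percent growth inhibition computed against PBS/DMSO controls.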

OVCAR-8 = test: Growth inhibition of human OVCAR8 cells at 10 uM after 48 hrs by coulter counter analysis; details: OVCAR-8, 48 h, read-out: GI; summary of the method: as §1
U-251 = test: Growth inhibition of human U251 cells at 10 uM after 48 hrs by coulter counter analysis; details: U-251, 48 h, read-out: GI; summary of the method: as §2
K562 = test: Growth inhibition of human K562 cells at 10 uM after 48 hrs by coulter counter analysis; details: K562, 48 h, read-out: GI; summary of the method: as §1
OVCAR-3 = test: Growth inhibition of human OVCAR3 cells at 10 uM after 48 hrs by coulter counter analysis; details: OVCAR-3, 48 h, read-out: GI; summary of the method: as §1
SNB-19 = test: Growth inhibition of human SNB19 cells at 10 uM after 48 hrs by coulter counter analysis; details: SNB-19, 48 h, read-out: GI; summary of the method: as §1
BT-549 = test: Growth inhibition of human BT549 cells at 10 uM after 48 hrs by coulter counter analysis; details: BT-549, 48 h, read-out: GI; summary of the method: as §1
HL-60(TB) = test: Growth inhibition of human HL-60(TB) cells at 10 uM after 48 hrs by coulter counter analysis; details: HL-60, 48 h, read-out: GI
Summary of the method: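 Cells grown in RPMI 1640 with 10% FBS. Compound was dissolved in DMSO and diluted in PBS (under 1% DMSO final), then added in duplicate wells to culture at 6 × 10⁴ cells/ml. PBS/DMSO vehicle controls were included. Incubated at 37 °C, humidified 5% CO₂, for 48 h. Cells were diluted 10-fold in saline and Coulter-counted. Single-dose NCI-60 screen, read as percent growth inhibition.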

HOP-92 = test: Growth inhibition of human HOP92 cells at 10 uM after 48 hrs by coulter counter analysis; details: HOP-92, 48 h, read-out: GI; summary of the method: as §1
T47D = test: Growth inhibition of human T47D cells at 10 uM after 48 hrs by coulter counter analysis; details: read-out: GI; summary of the method: as §2
OVCAR-5 = test: Growth inhibition of human OVCAR5 cells at 10 uM after 48 hrs by coulter counter analysis; details: OVCAR-5, 48 h, read-out: GI; summary of the method: as §1
TK-10 = test: Growth inhibition of human TK10 cells at 10 uM after 48 hrs by coulter counter analysis; details: TK-10, 48 h, read-out: GI; summary of the method: as §2
UACC-257 = test: Growth inhibition of human UACC257 cells at 10 uM after 48 hrs by coulter counter analysis; details: UACC-257, 48 h, read-out: GI; summary of the method: as §2
SF-295 = test: Growth inhibition of human SF295 cells at 10 uM after 48 hrs by coulter counter analysis; details: SF-295, 48 h, read-out: GI; summary of the method: as §1
NCI-H23 = test: Growth inhibition of human NCI-H23 cells at 10 uM after 48 hrs by coulter counter analysis; details: NCI-H23, 48 h, read-out: GI; summary of the method: as §1
UACC-62 = test: Growth inhibition of human UACC62 cells at 10 uM after 48 hrs by coulter counter analysis; details: UACC-62, 48 h, read-out: GI; summary of the method: as §2
A498 = test: Growth inhibition of human A498 cells at 10 uM after 48 hrs by coulter counter analysis; details: A498, 48 h, read-out: GI; summary of the method: as §1
SK-MEL-2 = test: Growth inhibition of human SK-MEL-2 cells at 10 uM after 48 hrs by coulter counter analysis; details: SK-MEL-2, 48 h, read-out: GI; summary of the method: as §1
MDA-MB-468 = test: Growth inhibition of human MDA-MB-468 cells at 10 uM after 48 hrs by coulter counter analysis; details: MDA-MB-468, 48 h, read-out: GI; summary of the method: as §1
EKVX = test: Growth inhibition of human EKVX cells at 10 uM after 48 hrs by coulter counter analysis; details: read-out: GI; summary of the method: as §1
Malme-3M = test: Growth inhibition of human MALME-3M cells at 10 uM after 48 hrs by coulter counter analysis; details: read-out: GI; summary of the method: as §1
SK-OV-3 = test: Growth inhibition of human SKOV3 cells at 10 uM after 48 hrs by coulter counter analysis; details: SK-OV-3, 48 h, read-out: GI; summary of the method: as §1
HOP-62 = test: Growth inhibition of human HOP62 cells at 10 uM after 48 hrs by coulter counter analysis; details: HOP-62, 48 h, read-out: GI; summary of the method: as §1

| Structure (SMILES) | inhibition of growth at 10 µM (SN12C) | inhibition of growth at 10 µM (UO-31) | inhibition of growth at 10 µM (OVCAR-8) | inhibition of growth at 10 µM (U-251) | inhibition of growth at 10 µM (K562) | inhibition of growth at 10 µM (OVCAR-3) | inhibition of growth at 10 µM (SNB-19) | inhibition of growth at 10 µM (BT-549) | inhibition of growth at 10 µM (HL-60(TB)) | inhibition of growth at 10 µM (HOP-92) | inhibition of growth at 10 µM (T47D) | inhibition of growth at 10 µM (OVCAR-5) | inhibition of growth at 10 µM (TK-10) | inhibition of growth at 10 µM (UACC-257) | inhibition of growth at 10 µM (SF-295) | inhibition of growth at 10 µM (NCI-H23) | inhibition of growth at 10 µM (UACC-62) | inhibition of growth at 10 µM (A498) | inhibition of growth at 10 µM (SK-MEL-2) | inhibition of growth at 10 µM (MDA-MB-468) | further results |
| --- | --- | --- | --- | --- | --- | --- | --- | --- | --- | --- | --- | --- | --- | --- | --- | --- | --- | --- | --- | --- | --- |
| CCOC(=O)c1sc(NC(=O)C(C)N2CCCCC2)nc1C (stereo unspecified) | < 10% | 13.4% | < 10% | < 10% | < 10% | < 10% | < 10% | < 10% | < 10% | < 10% | < 10% | < 10% | < 10% | < 10% | < 10% | < 10% | < 10% | < 10% | < 10% | < 10% | inhibition of growth at 10 µM (EKVX): < 10%; inhibition of growth at 10 µM (Malme-3M): < 10%; inhibition of growth at 10 µM (SK-OV-3): < 10%; inhibition of growth at 10 µM (HOP-62): < 10% |
| CCOC(=O)c1sc(NC(=O)C(C)N2CCN(C)CC2)nc1C (stereo unspecified) | < 10% | 13.1% | < 10% | < 10% | < 10% | < 10% | < 10% | < 10% | < 10% | < 10% | < 10% | < 10% | < 10% | < 10% | < 10% | < 10% | < 10% | < 10% | < 10% | < 10% | inhibition of growth at 10 µM (EKVX): < 10%; inhibition of growth at 10 µM (Malme-3M): < 10%; inhibition of growth at 10 µM (SK-OV-3): < 10%; inhibition of growth at 10 µM (HOP-62): < 10% |
| CC(C(=O)Nc1nccs1)N1CCN(c2ccccc2)CC1 (stereo unspecified) | < 10% | < 10% | < 10% | < 10% | < 10% | < 10% | < 10% | < 10% | < 10% | < 10% | < 10% | < 10% | < 10% | < 10% | < 10% | < 10% | < 10% | < 10% | < 10% | < 10% | inhibition of growth at 10 µM (EKVX): < 10%; inhibition of growth at 10 µM (Malme-3M): < 10%; inhibition of growth at 10 µM (SK-OV-3): < 10%; inhibition of growth at 10 µM (HOP-62): < 10% |
| CC(C(=O)Nc1nccs1)N1CCN(C)CC1 (stereo unspecified) | < 10% | 19.4% | < 10% | < 10% | < 10% | < 10% | < 10% | < 10% | 11.2% | < 10% | < 10% | < 10% | < 10% | < 10% | < 10% | < 10% | < 10% | < 10% | < 10% | < 10% | inhibition of growth at 10 µM (EKVX): < 10%; inhibition of growth at 10 µM (Malme-3M): < 10%; inhibition of growth at 10 µM (SK-OV-3): < 10%; inhibition of growth at 10 µM (HOP-62): < 10% |

From ChEMBL document CHEMBL2040727, “Substituted thiazoles VI. Synthesis and antitumor activity of new 2-acetamido- and 2 or 3-propanamido-thiazole analogs” (2012)
